Measurements from ChEMBL document CHEMBL1122640, “Studies on heterocyclic compounds. 6. Synthesis and analgesic and antiinflammatory activities of 3,4-dimethylpyrano[2,3-c]pyrazol-6-one derivatives” (J Med Chem, 1984).

What was measured:
Mus musculus = species on record: Mus musculus; assay: Compound was tested for […] activity by phenylquinone writhing method in mice.; assay type: functional
Procedure, shortened: (§1)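 Phenylquinone (0.03% in 5% aqueous ethanol, 10 mL/kg ip) given to female ddN mice (18-22 g); test drug given orally 30 min beforehand. Writhes counted over 15 min, starting 5 min after phenylquinone. Five to ten mice per dose; values given with range and n.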

Rattus norvegicus [1] = assay: Antiinflammatory activity, % inhibition was reported 3 hr after carrageenan injection in the hind paw edema test in rats: dose=80 mg/kg.; assay type: functional
Procedure, shortened: (§2)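 Male Wistar rats (90-120 g); paw edema raised by subcutaneous injection of 0.1 mL 1% carrageenin into the hind foot pad. Drug given orally at 80 mg/kg. Swelling inhibition read 3 h after carrageenin and compared with vehicle control for significance.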

[2] = Acute lethal toxicity on day 7 was determined; assay type: organism-based; conditions: mouse, in vivo
Mus sp. = assay: Analgesic activity by phenylquinone writhing method in mice after peroral administration; assay type: functional; conditions: po; procedure, shortened: as §1
Rattus norvegicus [3] = assay: Antiinflammatory activity, % inhibition was reported 3 hr after carrageenan injection in the hind paw edema test in rats: dose=80 mg/kg; assay type: functional; procedure, shortened: as §2
Rattus norvegicus [4] = assay: Compound was tested for antiinflammatory activity and the % inhibition was reported 3 hr after carrageenan injection in the hind paw edema test in rats: dose=80 mg/kg; assay type: functional; procedure, shortened: as §2
Rattus norvegicus [5] = assay: Compound was tested for antiinflammatory activity and the % inhibition was reported 3 h after carrageenan injection in the hind paw edema test in rats: dose=40 mg/kg, p.o.; assay type: functional; conditions: po
Procedure, shortened: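 Male Wistar rats (90-120 g) given 0.1 mL 1% carrageenin subcutaneously into the hind foot pad. Drug given po at 40 mg/kg. Edema inhibition read at 3 h after carrageenin and compared with vehicle control.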

Row | SMILES | ED50 (Mus musculus) [mg/kg] | inhibition in vivo at 80 mg/kg (Rattus norvegicus [1]) [%] | other results
1 | CCCCCn1nc(C)c2c(C)cc(=O)oc21 | > 100 | 3.5 | –
2 | Cc1cc(=O)oc2nn(C)c(C)c12 | 6.09 | 3.3 | LD50 at 7 day [2]: 250 mg/kg
3 | CCCCn1nc(C)c2c(C)cc(=O)oc21 | > 100 | -0.9 | –
4 | Cc1cc(=O)oc2c1c(C)nn2CCO | 100 | -0.9 | –
5 | CCCCCn1nc2oc(=O)cc(C)c2c1C | 60.6 | -5.4 | –
6 | Cc1cc(=O)oc2c1c(CC(=O)O)nn2C | > 100 | -3.1 | –
7 | CCCCn1nc2oc(=O)cc(C)c2c1C | > 100 | -3.1 | –
8 | CCn1nc(C)c2c(C)cc(=O)oc21 | 24.9 | 12.1 | –
9 | Cc1cc(O)oc2nnc(CC(=O)O)c1-2 | > 100 | 6.4 | –
10 | CCOC(=O)Cc1nnc2oc(O)cc(C)c1-2 | > 100 | -4.1 | –
11 | Cc1cc(=O)oc2nn(CCCl)c(C)c12 | – | -2.1 | ED50 (Mus sp.): 56 mg/kg
12 | Cc1cc(=O)oc2c1c(C)nn2C(C)C | > 100 | 1.1 | –
13 | Cc1cc(=O)oc2c1c(C)nn2C | 11.6 | 4.7 | LD50 at 7 day [2]: > 1500 mg/kg
14 | Cc1cc(=O)oc2nn(CCN3CCOCC3)c(C)c12 | > 100 | 4.4 | –
15 | CCOC(=O)Cc1nn(C)c2oc(=O)cc(C)c12 | > 100 | -3.1 | –
16 | Cc1cc(=O)oc2nn(C(C)C)c(C)c12 | 35.3 | 3.7 | –
17 | CCn1nc2oc(=O)cc(C)c2c1C | 14.6 | – | inhibition in vivo at 80 mg/kg (Rattus norvegicus [3]): 13.1%
18 | CCCn1nc2oc(=O)cc(C)c2c1C | 72.6 | 4.9 | –
19 | CCCn1nc(C)c2c(C)cc(=O)oc21 | 54.3 | -0.6 | –
20 | CC(=O)n1nc2oc(=O)cc(C)c2c1C | – | 4.5 | ED50 (Mus sp.): 12.2 mg/kg
21 | Cc1cc(=O)oc2nn(C(=O)c3ccccc3)c(C)c12 | – | 11.9 | ED50 (Mus sp.): 35 mg/kg
22 | Cc1cc(=O)oc2nn(CCO)c(C)c12 | > 100 | 1.8 | –
23 | Cc1cc(=O)oc2nn(C(=O)c3ccco3)c(C)c12 | – | 2.2 | ED50 (Mus sp.): 74.3 mg/kg
24 | CCN(CC)CCn1nc2oc(=O)cc(C)c2c1C | 100 | – | inhibition in vivo at 80 mg/kg (Rattus norvegicus [4]): 17%
25 | Cc1cc(=O)oc2nn(C(=O)CCl)c(C)c12 | – | 5.2 | ED50 (Mus sp.): > 100 mg/kg
26 | Cc1c(N(C)C)c(=O)n(-c2ccccc2)n1C [AMINOPYRINE] | 19.2 | – | inhibition in vivo at 80 mg/kg (Rattus norvegicus [4]): 17.5%
27 | CC(=O)Oc1ccccc1C(=O)O [ASPIRIN] | – | – | ED50 (Mus sp.): > 100 mg/kg
28 | CC(C)Cc1ccc(C(C)C(=O)O)cc1 (centres undefined) [IBUPROFEN] | 50 | – | inhibition in vivo at 80 mg/kg (Rattus norvegicus [4]): 39%
29 | Cc1cccc(Nc2ccccc2C(=O)O)c1C [MEFENAMIC ACID] | 45.9 | – | inhibition in vivo at 40 mg/kg (Rattus norvegicus [5]): 33.1%
